Compounds with a hit are over-represented: about 11% of the library has one in this group of screens.
D1 mod – allosteric modulators of human D1 dopamine receptor; HEK293 D1, CRE-luciferase, dopamine EC30 potentiation; actives deviate in either direction; 58,000 compounds, 5.9% hits; P21728; B-score at 10 µM;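 active = luminescence count or its row- and column-corrected plate score outside the 99.7% band of the plate's sample wells, on either side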
M1 antagonist – M1 muscarinic receptor (rat) antagonism; P08482; CHO-M1 cells, Fluo-4 calcium, ACh EC80 antagonist mode; stronger effect = lower value; 64,000 compounds, 3.4% hits; B-score at 10 µM;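 active = calcium fluorescence response, raw or row-and-column corrected B-score, differing from the plate sample mean either way at a set confidence level, mostly lower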
TNAP act mid DEA – human TNAP activation, intermediate phosphate acceptor; P05186; purified TNAP, CDP-star luminescence, 100 mM DEA, 30 min; stronger effect = higher value; scale: 0 levamisole-inhibited, 1 vehicle-only enzyme; activation factor at 20 µM; 64,000 tested, under 10 active; AID 813;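 active = activation factor of at least 2 at 20 µM, relative to controls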
M1 agonist – activates the M1 muscarinic receptor; CHO-M1 cells, Fluo-4 calcium fluorescence, agonist mode; stronger effect = higher value; 64,000 compounds, 3% hits; AID 626; B-score at 10 µM;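 active = fluorescence rise, raw or as B-score row- and column-corrected plate score, outside the 99.7% band of its plate's samples, either direction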
S1P1 ag pot – agonists and agonism potentiators of human S1P1 receptor. P21453. S1P1 CRE-bla cells, forskolin, beta-lactamase FRET, potentiator mode; S1P1 agonist co-added at EC20, 2 nM; 100% = saturating reference agonist, 0% = basal. activation, % at 9.5 µM. 56,000 compounds, 0.57% hits;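 active = activation above a cutoff set at the mean activation of all tested compounds plus 3 SD, cut at about 54% in these data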;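 note: forskolin at 4 µM as EC80 and the EC20 agonist is SEW2871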
Target sequence (P21453 whole entry, looked up): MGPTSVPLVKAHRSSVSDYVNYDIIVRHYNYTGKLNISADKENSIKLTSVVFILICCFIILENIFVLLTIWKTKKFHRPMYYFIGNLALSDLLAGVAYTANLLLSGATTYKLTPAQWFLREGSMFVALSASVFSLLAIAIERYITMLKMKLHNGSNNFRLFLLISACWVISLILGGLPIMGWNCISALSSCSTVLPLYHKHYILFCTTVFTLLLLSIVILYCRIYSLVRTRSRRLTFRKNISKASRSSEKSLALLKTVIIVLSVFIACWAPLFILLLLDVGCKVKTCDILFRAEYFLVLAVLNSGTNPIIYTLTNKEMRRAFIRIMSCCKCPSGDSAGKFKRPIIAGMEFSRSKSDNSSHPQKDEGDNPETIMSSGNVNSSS
S1P3 agonist – activates the human S1P3 receptor; 60,000 compounds, 0.1% hits; Q99500; activation, % at 4.5 µM; S1P3 NFAT-BLA reporter cells, agonism, FRET ratio; relative to 1 µM S1P, basal subtracted;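 active = activation above the screen-wide mean plus 3 SD, cut at about 4.5% in these data, passing the limit was not always enough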
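Measure – % activation relative to 1 µM S1P (100%), per plate · System – stable CHO line with human S1P3, Gα16, NFAT-BLA reporter · Timing – cells plated overnight, compound 4 h 37 °C, substrate 2 h RT · Technique – fluorescent BLA substrate, ex 405 nm, em 460/535 nm ratio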
D1 PAM confirm – D1 receptor (human) allosteric modulation, confirmed | shares compounds with D1 mod | HEK293 D1 CRE-luciferase, dopamine EC30 potentiation; stronger effect = higher value | luminescence at 10 µM | 2,200 compounds, 88% hits | AID 642;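 active = luminescence in either of two replicates above the same-plate mean plus 3 SD of the low-dose dopamine control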
D1 no dopamine – secondary test of D1 modulators: activity without dopamine | shares compounds with D1 mod | 1,900 compounds, 0.8% hits | luminescence at 10 µM | HEK293 D1 CRE-luciferase, luminescence, no dopamine; stronger effect = higher value; in the data active = luminescence above about 3900
Isoprot counter – counter-screen for D1 modulators: isoproterenol response in HEK293 cells. shares compounds with D1 mod. HEK293 D1 CRE-luciferase, isoproterenol EC30 counter-screen; stronger effect = higher value. luminescence at 10 µM. 2,200 compounds, 63% hits;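 active = luminescence in either replicate above plate mean of wells with a partly effective reference agonist dose plus 3 SD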;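 note: isoproterenol raises cAMP through native beta-adrenoceptor Gs so signal bypasses D1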
Large screens that a line does not name were inactive (follow-up assays come after a bar, where shown).

CCOC(=O)c1c(NS(C)(=O)=O)sc2c1CCC(C)C2 (stereo not given)	D1 mod 9.2 | D1 PAM confirm 13356 | D1 no dopamine inactive | Isoprot counter 3316
Cc1ccc2nc(NC3=NCN(Cc4ccccc4)CN3)nc(C)c2c1	none
N#Cc1c(N)nc(-c2ccccc2)nc1-c1ccccc1	D1 mod 18 | D1 PAM confirm 18844 | D1 no dopamine inactive | Isoprot counter inactive
C=CCOc1c(CNc2nccs2)cccc1OCC	none
Cc1ccccc1C(=O)Nc1ccc(Cl)cn1	none
COc1ccc(-c2noc(CCC(N)=O)n2)cc1OC	D1 mod 3.6 | D1 PAM confirm 13684 | D1 no dopamine inactive | Isoprot counter inactive
COc1ccccc1C(=O)N(Cc1ccco1)C1CCS(=O)(=O)C1 (stereo not given)	none
COc1cccc(Nc2nc(N)nc(C(F)(F)F)n2)c1	D1 mod 11.2 | D1 PAM confirm 14320 | D1 no dopamine inactive | Isoprot counter 4140
O=c1cc(-c2ccccc2)nc2n1Cc1ccccc1-2	D1 mod 13 | D1 PAM confirm 11948 | Isoprot counter 3204
NC(=O)c1ccc(-n2nnnc2Oc2ccccc2)cc1	none
Cc1noc(C)c1COC(=O)CCN1c2ccccc2Sc2ccccc21	none
COC(=O)C(O)(NC(=O)NC(C)=O)C(F)(F)F (stereo not given)	none
CCCC1(C(=O)OCC)NC(c2ccc(N(C)C)cc2)C2C(=O)N(c3ccc(OCC)cc3)C(=O)C21 (stereo not given)	D1 mod 2.9 | D1 PAM confirm inactive | D1 no dopamine inactive | Isoprot counter inactive
COc1ccc(N2CCN(c3ccc(NC(=O)c4ccc5c(c4)OCO5)cc3C#N)CC2)cc1	D1 mod 6.38 | D1 PAM confirm inactive | Isoprot counter inactive
O=C(NC1CCCC1)c1cccnc1N1CCCCCC1	none
COC(=O)c1c(-c2ccccc2)csc1NC(=O)c1ccco1	D1 mod 4.9 | D1 PAM confirm 6288 | D1 no dopamine inactive | Isoprot counter inactive
COc1ccc(-c2cc(-c3ccccc3)n3ncnc3n2)cc1	none
O=C(c1csc2c1CCCCC2)N1CCN(c2ncccn2)CC1	none
CCCCc1nc(SCC(=O)Nc2ccc(S(N)(=O)=O)cc2)n[nH]1	none (no result: M1 antagonist, M1 agonist)
COc1ccccc1N(CC(=O)Nc1cccnc1)S(C)(=O)=O	none (no result: D1 mod)
O=C(NCCc1ccccc1)C1CCN(S(=O)(=O)c2cccc3nsnc23)CC1	none
c1ccc(-n2c(Cc3cccnc3)nc3cnccc32)cc1	none
COc1cccc(NC(=O)CN2CCN(c3ccc(F)cc3)CC2)c1	none
C=CCNC(=O)C1CC(c2cccc(OC)c2)=NO1 (stereo not given)	D1 mod 4.44 | D1 PAM confirm 7068 | D1 no dopamine inactive | Isoprot counter inactive
CCOC(=O)c1c(NC(=O)CSc2nnc(-c3cccnc3)o2)sc(C)c1C	none
O=C1Nc2ccccc2C12OC1CCCCC1O2 (stereo not given)	none
CCCCNC(=O)Oc1cccc(N2CCCC2=O)c1	none (no result: D1 mod, S1P1 ag pot, S1P3 agonist)
CCOc1ccc(-c2noc(-c3ccncc3)n2)cc1OCC	D1 mod 11, S1P1 ag pot 109, S1P3 agonist 17 | D1 no dopamine inactive | Isoprot counter 3808
COc1ccc(S(=O)(=O)N2CCSC2c2ccc(OC)c(OC)c2)cc1 (stereo not given)	D1 mod 4.17 | D1 PAM confirm 10220 | D1 no dopamine inactive | Isoprot counter inactive
COc1ccc(CCC(=O)NC2=NCCS2)cc1OC	none
CCc1c(C)c(C#N)c2nc3ccccc3n2c1N(C)C	D1 mod 4.93, M1 antagonist 2.29 | D1 PAM confirm 9428 | D1 no dopamine inactive | Isoprot counter 4636
Brc1cc2c(cc1Cn1c(-c3cncs3)nc3ccccc31)OCO2	D1 mod 20 | D1 PAM confirm 14624 | D1 no dopamine inactive | Isoprot counter 4300
CCOC(=O)N1CCN(C(=O)CSc2ccccc2)CC1	none
O=C1C(Cl)=C(NCC2CCCO2)C(=O)N1Cc1ccccc1 (stereo not given)	D1 mod 4.79 | D1 PAM confirm 9896 | D1 no dopamine inactive | Isoprot counter inactive
Cn1c(=O)c2cc(S(=O)(=O)NC(Cc3ccccc3)C(=O)NCc3ccco3)ccc2n(C)c1=O (stereo not given)	none
CC(C)(C)n1ncc2c(=O)n(Cc3c(F)cccc3Cl)cnc21	D1 mod 5.98 (no result: TNAP act mid DEA) | D1 PAM confirm 9180 | D1 no dopamine inactive | Isoprot counter 3056
COc1ccc(-n2c(CNC(=O)c3cc(OC)c(OC)c(OC)c3)n[nH]c2=S)cc1	none (no result: D1 mod, M1 antagonist, M1 agonist)
CCCCN1CN(S(=O)(=O)c2cccs2)c2nc3ccccc3nc21	D1 mod 8.37 | D1 PAM confirm 13480 | D1 no dopamine inactive | Isoprot counter 3756
CCCCn1c(SCc2ccc(Cl)cc2)nc2c1c(=O)[nH]c(=O)n2C	D1 mod 7.4 | D1 PAM confirm 25640 | D1 no dopamine inactive | Isoprot counter 8420
Cc1cccc(-c2c3c(=O)n(C)c(=O)n(C)c3cn2-c2ccc(O)cc2)c1	none
Cc1ccc(NC(=O)C2(N(CC(C)C)C(=O)Cn3nnnc3N)CCCCC2)cc1	D1 mod 5.4 (no result: M1 antagonist, M1 agonist) | D1 PAM confirm inactive | Isoprot counter inactive
Cc1ccc(C)n1-n1cnc2scc(-c3cccs3)c2c1=O	D1 mod 17 | D1 PAM confirm 24272 | D1 no dopamine inactive | Isoprot counter 5520
CCOC(=O)c1c(-c2cccs2)csc1NC(=O)CN1CCOCC1	D1 mod 11 (no result: TNAP act mid DEA) | D1 PAM confirm 19940 | D1 no dopamine inactive | Isoprot counter 5404
COc1ccc(Nc2nc(N)nc(CSc3n[nH]c(-c4ccccc4)n3)n2)cc1	D1 mod 5.03 | D1 PAM confirm 6616 | D1 no dopamine inactive | Isoprot counter 3220
COc1ccc(-c2noc(-c3ccco3)n2)cc1OC	D1 mod 5.2 (no result: S1P1 ag pot) | D1 PAM confirm 18728 | D1 no dopamine inactive | Isoprot counter inactive
COCCN1CN(S(=O)(=O)c2ccccc2)c2nc3ccccc3nc21	D1 mod 6.62 | D1 PAM confirm 9164 | D1 no dopamine inactive | Isoprot counter 3088
c1coc(-c2nc3nc4ccccc4nc3n2CC2CCCO2)c1 (stereo not given)	D1 mod 4.8 (no result: M1 antagonist, M1 agonist, S1P1 ag pot, S1P3 agonist) | D1 PAM confirm 10012 | D1 no dopamine inactive | Isoprot counter 3456
CCC(=O)n1nc(-c2ccco2)nc1N	D1 mod 15 (no result: S1P1 ag pot) | D1 PAM confirm 6080 | D1 no dopamine inactive | Isoprot counter inactive
c1ccc2c(c1)[nH]c1c(N3CCOCC3)ncnc12	none
CCCCn1c2nc3ccccc3nc2c2c(=O)n(CCC(C)C)cnc21	none
